Experimental data reported in ChEMBL document CHEMBL1122351, “Synthesis of (E)-1-(5-chlorothien-2-yl)-2-(1H-imidazol-1-yl)ethanone 2,6-dichlorophenylhydrazone hydrochloride, a novel, orally active antifungal agent” (1983).
In brackets after ≈: the same amount, converted by molar mass.

Legend:
[1] = system: Microsporum canis; assay: In vitro antifungal activity against Microsporum canis; assay type: functional
Summary of the method: (§1)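 Agar dilution in Sabouraud dextrose agar in microtitre wells. Drug stock in Me2SO, serial twofold dilutions to final 0.8–100 µg/mL, final Me2SO 1%. Candida inoculum 10^4 cells/mL, read after 24 h at 37 °C. Dermatophytes used mycelial inocula, read after 5 days at […]. MIC is the highest dilution with no visible growth. Run in duplicate.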

[2] = system: Candida albicans; assay: In vitro antifungal activity against Candida albicans GB; assay type: functional; summary of the method: as §1
[3] = system: Epidermophyton floccosum; assay: In vitro antifungal activity against Epidermophyton floccosum; assay type: functional; summary of the method: as §1
[4] = system: Trichophyton rubrum; assay: In vitro antifungal activity against Trichophyton rubrum; assay type: functional; summary of the method: as §1
[5] = system: Trichophyton benhamiae; assay: In vitro antifungal activity against Trichophyton mentagrophytes; assay type: functional, Arthroderma benhamiae; summary of the method: as §1
[6] = system: Candida albicans; assay: In vitro antifungal activity against Candida albicans 3153; assay type: functional; summary of the method: as §1
[7] = system: Candida albicans; assay: In vitro antifungal activity against Candida albicans A; assay type: functional; summary of the method: as §1
[8] = system: Candida albicans; assay: In vitro antifungal activity against Candida albicans B; assay type: functional; summary of the method: as §1
[9] = system: Cavia porcellus; assay: Effect of topical administration (1% w/v) on course of expt. Ringworm infections in guinea pig by Trichophyton mentagrophytes; assay type: functional
Summary of the method: (§2)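 Female guinea pigs, eight per group, shaved backs infected with a saline suspension of T. mentagrophytes spores. Drug given orally or applied topically; topical positive control was a 1% w/v solution in polyethylene glycol 200. Disease course followed by culture of skin and hair samples from on and around the infection sites. Result given as % reduction in recovery versus control.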

[10] = system: Rattus norvegicus; assay: Percent reduction in recovery of Candida albicans (experimental vaginitis) in rats by topical administration at 1% w/v; assay type: functional, Vagina
[11] = system: Cavia porcellus; assay: Effect of oral administration (60 mg/kg) on course of expt. Ringworm infections in guinea pig by Trichophyton mentagrophytes; assay type: functional; summary of the method: as §2
[12] = system: Mus musculus; assay: Effect of oral administration (10 mg/kg) on recovery of Candida albicans from kidneys of mice with expt. candidal infection; assay type: functional
Summary of the method: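 Mice (10 per group) infected intravenously with a sublethal dose (50 × 10^4 cells) of C. albicans. Oral gavage at 0 and 24 h after infection. Kidneys excised 2 days post-infection, weighed and homogenized. Diluted homogenates plated on glucose-peptone agar for 24 h at 37 °C. Colony counts compared with infected, untreated controls and expressed as % reduction.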

[13] = system: Rattus norvegicus; assay: Percent reduction in recovery of Candida albicans (experimental vaginitis) in rats at 10 mg/kg (po); assay type: functional, Vagina
Summary of the method: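 Female Wistar rats, 6 per group, hysterectomized and ovariectomized. Pseudoestrus induced and kept by s.c. estradiol diacetate (125 µg) every 3 days. Infected intravaginally with 10^7 C. albicans cells on 2 successive days, with 2 days to establish. Maximal infection meant >600 colonies per 50 µL vaginal washing. Dosed by oral gavage; % reduction in recovery versus control.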

[14] = system: Rattus norvegicus; assay: Percent reduction in recovery of Candida albicans (experimental vaginitis) n rats at 20 mg/kg (po); assay type: functional, Vagina
Summary of the method: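 Female Wistar rats, 6 per group, hysterectomized and ovariectomized. Pseudoestrus induced with subcutaneous estradiol diacetate (125 µg) after 3 weeks, then every 3 days. Infected intravaginally with 10^7 C. albicans cells on 2 successive days; treatment began 2 days later. Infection confirmed by >600 colonies per 50 µL vaginal washings. Oral dosing by gavage. Result given as % reduction in recovery versus control.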

[15] = system: Cavia porcellus; assay: Effect of oral administration (30 mg/kg) on course of expt. Ringworm infections in guinea pig by Trichophyton mentagrophytes; assay type: functional; summary of the method: as §2
[16] = system: Mus musculus; assay: Effect of oral administration (2.5 mg/kg) on recovery of Candida albicans from kidneys of mice with expt. candidal infection; assay type: functional
Summary of the method: (§3)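 Mice, 10 per group, infected intravenously with a sublethal dose (50 × 10^4 cells) of C. albicans. Oral gavage at 0 and 24 h after infection. Killed 2 days post-infection; kidneys excised, weighed, homogenized, diluted and plated on glucose-peptone agar, 24 h at 37 °C. Colony counts compared with infected untreated controls, given as % reduction.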

[17] = system: Mus musculus; assay: Effect of oral administration (20 mg/kg) on recovery of Candida albicans from kidneys of mice with expt. candidal infection; assay type: functional; summary of the method: as §3
[18] = system: Rattus norvegicus; assay: Percent reduction in recovery of Candida albicans (experimental vaginitis) n rats by topical administration at 1% w/v; assay type: functional, Vagina
[19] = system: Cavia porcellus; assay: Effect of topical administration (2% w/v) on course of expt. Ringworm infections in guinea pig by Trichophyton mentagrophytes; assay type: functional; summary of the method: as §2
[20] = system: Mus musculus; assay: Effect of oral administration (5 mg/kg) on recovery of Candida albicans from kidneys of mice with expt. candidal infection; assay type: functional; summary of the method: as §3

Row | MIC [1] [µg/mL] | MIC [2] [µg/mL] | MIC [3] [µg/mL] | MIC [4] [µg/mL] | MIC [5] [µg/mL] | MIC [6] [µg/mL] | MIC [7] [µg/mL] | MIC [8] [µg/mL] | Structure (SMILES) | Reduction [12] [%] | Reduction [13] [%] | further results
1 | 25 | 12.5 | 25 | 12.5 | 12.5 | 12.5 | 6.2 | 6.2 | Cl.Clc1ccc(/C(Cn2ccnc2)=N\Nc2c(Cl)cccc2Cl)s1 |  |  | 
2 |  |  |  |  |  |  |  |  | Clc1ccccc1C(c1ccccc1)(c1ccccc1)n1ccnc1 [CLOTRIMAZOLE] |  |  | Reduction [9]: 88%; Reduction [10]: 75%
3 |  |  |  |  |  |  |  |  | COC1=CC(=O)C[C@@H](C)[C@]12Oc1c(Cl)c(OC)cc(OC)c1C2=O [GRISEOFULVIN] |  |  | Reduction [11]: 90%
4 |  |  |  |  |  |  |  |  | CC(=O)N1CCN(c2ccc(OCC3COC(Cn4ccnc4)(c4ccc(Cl)cc4Cl)O3)cc2)CC1 (stereo not drawn) [KETOCONAZOLE] | 57 | 68 | 
5 | 25 | 12.5 | 25 | 25 | 12.5 | 12.5 | 6.2 | 6.2 | Cl.Clc1ccc(/C(Cn2ccnc2)=N/Nc2c(Cl)cccc2Cl)s1 [ZINOCONAZOLE HYDROCHLORIDE] | 65 | 47 | Reduction [14]: 63%; Reduction [15]: 70%; Reduction [16]: 9%; Reduction [17]: 44%; Reduction [18]: 54%; Reduction [19]: 77%; Reduction [20]: 43%

Row | Structure (SMILES) | MIC [1] [µg/mL] | MIC [2] [µg/mL] | MIC [3] [µg/mL] | MIC [4] [µg/mL] | MIC [5] [µg/mL] | MIC [6] [µg/mL] | MIC [7] [µg/mL] | MIC [8] [µg/mL] | Reduction [12] [%] | Reduction [13] [%] | further results
6 | Clc1ccc(COC(Cn2ccnc2)c2ccc(Cl)cc2Cl)c(Cl)c1 (stereo not drawn) [MICONAZOLE] | 6.2 (≈ 14.9 µM) | 6.2 (≈ 14.9 µM) | 12.5 (≈ 30 µM) | 1.6 (≈ 3.84 µM) | 1.6 (≈ 3.84 µM) | 12.5 (≈ 30 µM) | 6.2 (≈ 14.9 µM) | 6.2 (≈ 14.9 µM) |  |  | 
